High-throughput results (PubChem)
GalR3 antag: antagonists of human GalR3 | O60755 | HEK293 GalR3-CNG cAMP membrane potential fluorescence; galR3 body fused to GalR1 C-terminus | inhibition, % at 3 µM | 360,000 tested, 0.44% active | AID 651719;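 active means inhibition above the screen-wide average plus 3 SD, cut at about 13% in these data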;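 further: forskolin and galanin both at EC90 stimulate the cells; cAMP rise reported by CNG channel membrane potential dye signal; 0% = forskolin plus galanin with DMSO and 100% = forskolin alone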
Target sequence (O60755 1-299 limits assumed): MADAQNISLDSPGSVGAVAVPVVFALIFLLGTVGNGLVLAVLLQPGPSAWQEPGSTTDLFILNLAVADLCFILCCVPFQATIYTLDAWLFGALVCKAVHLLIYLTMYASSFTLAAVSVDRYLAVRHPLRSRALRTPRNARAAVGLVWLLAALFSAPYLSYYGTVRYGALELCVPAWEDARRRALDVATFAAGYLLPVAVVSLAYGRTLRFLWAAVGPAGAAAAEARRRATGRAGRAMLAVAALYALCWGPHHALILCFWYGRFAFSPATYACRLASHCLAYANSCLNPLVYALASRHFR
GPR7 antag: human neuropeptides B/W receptor 1 antagonism; AID 1861; GPR7-expressing cells, fluorescence antagonist assay; 290,000 tested, 1.1% active; inhibition, % at 4.4 µM; in the data active means inhibition above about 16%, passing the limit was not always enough;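 further: cells stimulated with the agonist NPW; 0% = agonist with vehicle and 100% = vehicle without agonist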
OX1R antag-1: blocks the human orexin 1 receptor. O43613. CHO/OX1R cells, Fluo-8 calcium fluorescence, orexin A. inhibition, % at 5 µM. 330,000 tested, 0.43% active. AID 434989;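 active means inhibition above its plate's threshold, mean inhibition of all tested compounds on the plate plus 3 SD, cut at about 37% in these data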;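 further: 0% = orexin A challenge wells and 100% = SB-334867-A antagonist wells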
CHO parental Ca: counter-screen for OX1R antagonists: effect in parental CHO cells. parental CHO-K1, ATP-induced calcium, Fluo-8 fluorescence. inhibition, % at 5.6 µM. 330,000 tested, 0.63% active. AID 463079;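 active means inhibition above that plate's mean sample inhibition plus 3 SD, cut at about 26% in these data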;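 further: 0% = ATP-challenged DMSO wells and 100% = DMSO wells without ATP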
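Assay system: untransfected parental CHO cell line. Also added: ATP agonist challenge. Dosing: one dose, 5.6 µM nominal. Measured by: Fluo-8 fluorescence. Read-out: % inhibition. Benchmarks: ATP wells versus no-ATP DMSO wells. Repeats: no replicates.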
OX1R antag-2: OX1R (human) antagonism. O43613. OX1R-expressing cells, FRET antagonist read-out. inhibition, % at 6.6 µM. 330,000 tested, 1.8% active; in the data active means inhibition mostly above about 38%, no sharp cut-off; inactive means mostly below about 40%;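 further: 0% = agonist challenge alone and 100% = reference antagonist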
An asterisk follows results filed as active; / = no result shown. Hits are enriched below; roughly 3.1% of the tested compounds scored in any of these assays.

SMILES | GalR3 antag | GPR7 antag | OX1R antag-1 | CHO parental Ca | OX1R antag-2
Nc1nc(N)c2ncc(C(=O)CCc3ccccc3)nc2n1 | 0.1 | 7.6 | -23.2 | -16.6 | 35.6
COc1cc(OC)c(OC)cc1/C=N/NC(=O)c1cc(-c2cccn2C)n[nH]1 | 2.5 | -12.2 | -0.3 | -14.0 | 58.7*
O=Nc1c(O)n(Cc2cccc(Cl)c2)c2ccccc12 | 0.8 | -14.3 | 6.3 | 60.7* | 19.4
O=C(O)CC(c1ccc(Br)cc1)N1Cc2ccccc2C1=O (stereo not given) | -8.3 | -3.7 | -5.1 | -0.7 | 9.4
CCS(=O)(=O)c1ncc(Cl)c(C(=O)Nc2ccccc2OC)n1 | -1.6 | 1.3 | -7.9 | 7.7 | 7.8
COC(=O)CCC(=O)OC1(C)C(=O)C=C2C=C(C3CC3)N(Cc3ccccc3)C=C2C1=O (stereo not given) | -2.4 | / | -21.7 | -3.1 | 75.8*
O=C(COC(=O)c1ccc([N+](=O)[O-])s1)NC(=O)NCc1ccccc1 | -3.3 | 9.1 | -7.4 | -6.6 | 49.0*
C[C@H](CO)N1C[C@H](C)[C@H](CN(C)C(=O)Nc2ccc3c(c2)OCO3)OCc2cnnn2CCCC1=O | -4.8 | / | / | / | /
Cc1ccc(C(C(=O)NC2CCCC2)N(C(=O)Cc2cccs2)c2ccc(C)c(C)c2)o1 (stereo not given) | -4.6 | 11.2 | 13.2 | 39.7* | 52.5*
COc1ccc(-c2ccc(/C=C3/C(=N)N4C=CSC4=NC3=O)o2)c([N+](=O)[O-])c1 | 4.6 | -17.1 | 12.6 | -3.4 | 64.3*
COc1ccc(S(=O)(=O)Nc2cccc(S(=O)(=O)N3CCCCC3)c2)cc1 | -4.9 | / | -4.8 | -25.9 | 49.6*
COc1cccc(C(=O)N[C@@H](Cc2cccnc2)C(=O)N2CCC[C@H]2C(=O)NC2CCCC2)c1 | -6.5 | / | / | / | /
Cn1cccc1/C=C1\SC(=Nc2cccc(O)c2)NC1=O | -4.8 | -2.5 | -15.4 | -7.3 | 41.8*
O=C(NCCc1ccccc1)C1=CCN(S(=O)(=O)c2ccccc2)CC1 | -6.7 | 5.0 | -13.8 | -9.8 | 6.3
Cc1cccc(NC(=O)CCNS(=O)(=O)c2cccc3nsnc23)c1C | -9.7 | -1.6 | 2.3 | -1.1 | 60.7
COc1ccc(Cl)cc1NC(=O)CN(C)C(C)C(=O)NC(=O)NC1CCCCC1 (stereo not given) | -6.5 | / | -32.9 | -4.7 | 11.3
c1ccc(C(c2nnnn2Cc2cccs2)N2CCN(C3CCCC3)CC2)cc1 (stereo not given) | -3.5 | -1.0 | -22.7 | -9.1 | 12.1
O=C(Nc1ccccc1C(=O)OCC(=O)N1CCc2ccccc2C1)c1ccco1 | -1.6 | 3.5 | 26.6 | -24.6 | 80.2*
C=CCCCCCCCCc1nc(SCC(C)=O)n[nH]1 | -0.8 | 20.3* | -4.6 | 1.7 | 12.9
COc1ccc(OC)c(CCNC(=O)c2cccc(NC(=O)C3=C(C)OCCS3)c2)c1 | -7.6 | 20.8 | -10.0 | -23.5 | 40.8*
Cc1ccc(OCC(=O)N2N=C(c3cccnc3)CC2(O)C(F)(F)F)cc1C (stereo not given) | -4.7 | 10.1 | -11.9 | -6.9 | 19.8
O=C(CSc1cc(Cl)ccc1Cl)NCC1CCCO1 (stereo not given) | -6.3 | -5.5 | -10.2 | 2.1 | 2.8
CCOc1ccccc1C(=O)Nc1ccsc1C(=O)OC | -8.1 | -8.8 | -19.7 | -14.7 | 69.0*
Cc1ccc(NC(=O)c2c(C(F)(F)F)nn(C)c2SCc2cccc(C(F)(F)F)c2)cc1C | -5.0 | -14.5 | 8.4 | 67.4* | 25.0
C=CCc1cccc(/C=N/NC(=O)c2ccccc2OC)c1O | -5.5 | 18.9* | -25.8 | -12.8 | 25.6
SMILES | GalR3 antag | GPR7 antag | OX1R antag-1 | CHO parental Ca | OX1R antag-2
CCNC(=O)N1CCN(c2ccc(N3CCN(Cc4ccccc4)[C@H](C)C3)c(C)c2)[C@@H](C)C1 | -6.9 | / | / | / | /
CN(C)c1ccc(-c2ccc3oc(-c4ccsc4)cc(=O)c3c2)cn1 | -1.4 | / | -4.4 | -17.7 | 57.4*
Cc1cc(N2CCCC2)ccc1/C=C1/C(=O)N(C)C(=S)N1C | -4.2 | -6.9 | 16.3 | 13.5 | 11.2
CC(C)OC(=O)c1cc2ccccc2[nH]1 | -9.3 | -14.2 | -12.2 | -6.6 | 17.8
COc1ccc2ccc(OC)c(/C=N/n3cnnc3)c2c1 | -8.4 | -5.4 | -13.3 | -7.7 | 0.7
CCn1c(SCC(=O)Nc2ccc(C)cc2)nnc1-c1cnccn1 | 2.4 | -1.2 | -4.9 | -4.9 | -2.3
CN1CCN(CCNC(=O)Cn2c(=O)c3cccn3c3ccc(F)cc32)CC1 | -8.2 | 20.8 | 1.3 | -11.1 | 11.6
Cc1csc2c(N3CCN(C(=S)Nc4ccc(F)cc4F)CC3)ncnc12 | -4.9 | 5.8 | 24.1 | 38.8* | 25.3
CN(C(=O)c1cnccn1)c1c(N)n(Cc2ccccc2)c(=O)[nH]c1=O | -4.2 | / | 5.0 | -5.0 | 10.2
CN(CC(=O)Nc1ccccc1Cl)C(=O)COC(=O)c1cccs1 | -1.9 | / | -10.7 | -1.3 | 14.8
Oc1ccc(N=Nc2ccc3c(c2)OCCO3)c2cccnc12 | -3.2 | -5.9 | 47.9* | 44.7* | 21.1
